Shown are actives, neighbours in structure and some others; about 1.8% of the full set was active somewhere.
NR2E3 ag-1 = NR2E3 agonists in two-hybrid cells, primary screen, cell-based, luminescence, CHO-S, Gal4-NCOR/VP16-NR2E3; Photoreceptor-specific nuclear receptor (Homo sapiens), Q9Y5X4; hit rate 0.35% among 360,000; luciferase; AID 602229, 2012; inhibition of corepressor binding, % at 3.98 µM;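 active means inhibition above the mean of all tested compounds plus 3 SD, cut at about 70% in these data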;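 further: higher means lower luciferase signal from less NR2E3 corepressor binding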
Target sequence (Q9Y5X4 whole entry, looked up, the tested form may be a part): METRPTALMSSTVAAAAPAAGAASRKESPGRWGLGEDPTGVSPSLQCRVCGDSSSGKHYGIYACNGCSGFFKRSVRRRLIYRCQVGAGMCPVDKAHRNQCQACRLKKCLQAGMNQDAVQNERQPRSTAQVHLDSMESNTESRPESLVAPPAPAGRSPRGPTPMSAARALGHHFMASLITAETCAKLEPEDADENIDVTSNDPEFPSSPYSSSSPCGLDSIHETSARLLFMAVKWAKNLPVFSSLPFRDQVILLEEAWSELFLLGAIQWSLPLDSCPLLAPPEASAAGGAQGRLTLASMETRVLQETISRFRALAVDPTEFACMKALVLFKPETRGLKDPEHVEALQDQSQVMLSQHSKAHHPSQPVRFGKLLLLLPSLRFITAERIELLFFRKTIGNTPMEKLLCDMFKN
697 NFkB inh = inhibitors of PMA/ionomycin-induced NF-kB reporter, 697 cells, primary screen, B-cell NF-kB inhibitor project, cell-based, luminescence, uHTS; 697 B-cell NF-kB luciferase reporter, 16 h; inhibition, % at 4 µM; hit rate 0.33% among 330,000; AID 435022, 2010; in the data active means inhibition above about 35%
NR2E3 ag-2 = inhibitors of NR2E3-RetCOR corepressor binding, primary screen, NR2E3 agonist project, biochemical, TR-FRET, GST-NR2E3, biotin-RetCOR. Photoreceptor-specific nuclear receptor (Homo sapiens), Q9Y5X4. 1536-well. inhibition of corepressor binding, % at 4.78 µM. hit rate 0.12% among 320,000. AID 2300, 2010;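 active means percent inhibition above the cutoff of mean plus 3 SD of all tested compounds, set per screening campaign, cut at about 20% in these data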
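Material: NR2E3–RetCOR corepressor complex / Amount: 1.35 nM GST-NR2E3 / Medium: Tris pH 7.5 / Compound: single nominal compound dose of 4.8 µM / Incubation: 5 h at 4 °C / Technique: TR-FRET, Eu(K)-anti-GST donor, streptavidin-D2 acceptor, ex 340, em 617/671 nm / Read-out basis: percent loss of FRET ratio relative to control wells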
GalR3 antagonist = GalR3 antagonists in HEK293 cells, primary screen, cell-based, fluorescence readout; HEK293 GalR3-CNG cAMP membrane potential fluorescence; galR3 body fused to GalR1 C-terminus; inhibition, % at 3 µM; hit rate 0.44% among 360,000; Galanin receptor type 3 (Homo sapiens), O60755;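 active means inhibition above the screen-wide average plus 3 SD, cut at about 13% in these data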;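 further: forskolin and galanin both at EC90 stimulate the cells; cAMP rise reported by CNG channel membrane potential dye signal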
Target sequence (O60755 1-299 limits assumed): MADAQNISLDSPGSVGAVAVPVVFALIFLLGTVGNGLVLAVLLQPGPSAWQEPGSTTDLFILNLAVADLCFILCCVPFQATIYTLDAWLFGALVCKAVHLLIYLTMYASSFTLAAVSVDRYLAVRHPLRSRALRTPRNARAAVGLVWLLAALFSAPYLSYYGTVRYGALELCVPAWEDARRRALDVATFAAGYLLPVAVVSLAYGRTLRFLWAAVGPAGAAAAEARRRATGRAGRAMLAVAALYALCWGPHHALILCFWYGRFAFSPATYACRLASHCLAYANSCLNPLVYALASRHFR
Jurkat NFkB inh = inhibitors of induced NF-kB luciferase reporter, primary screen, TCR NF-kB activation inhibitor project, cell-based, luminescence, uHTS; inhibition, % at 4 µM; AID 435003, 2010; hit rate 0.53% among 330,000; Jurkat, PMA/ionomycin-induced NF-kB luciferase reporter; in the data active means inhibition above about 50%
Gli-Sufu antag = Gli-Sufu pathway antagonists, primary screen, luciferase luminescence, Sufu-KO-LIGHT cells, uHTS; Sufu-KO-LIGHT fibroblasts, Gli luciferase reporter luminescence; inhibition, % at 5 µM; hit rate 0.74% among 340,000; AID 588413, 2011;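 active means inhibition above about 55%, limit read from the data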
NR2E3 ag confirm = NR2E3 agonist confirmation in cells, cell-based, luminescence, CHO-S two-hybrid. CHO-S mammalian two-hybrid NR2E3-NCOR, luciferase luminescence. shares compounds with NR2E3 ag-1. hit rate 51% among 2,300. inhibition, % at 3.98 µM;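 active means average inhibition above a cutoff equal to the mean inhibition of all tested compounds plus one SD, cut at about 70% in these data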
GAL4-VP16 luc = GAL4-VP16 reporter modulators, confirmation, counter-screen for NR2E3 agonist project, cell-based, luminescence, CHO-S, high throughput. inhibition, % at 3.98 µM. hit rate 29% among 2,300. CHO-S GAL4-VP16 luciferase reporter. shares compounds with NR2E3 ag-1;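 active means mean inhibition above a cutoff equal to the average over all tested compounds plus one standard deviation, cut at about 70% in these data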;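 further: luciferase from a UAS reporter driven by GAL4-VP16 transactivation; higher means less reporter light so more repression of VP16 activity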
GalR3 conf = GalR3 antagonist hit confirmation, cell-based, fluorescence, triplicate | shares compounds with GalR3 antagonist | HEK293 GalR3 CNG cAMP biosensor, membrane potential fluorescence; galR3 fused to GalR1 carboxy tail; challenged with forskolin and galanin at EC90 | inhibition, % at 3 µM | hit rate 59% among 1,600 | AID 652245, 2013;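 active means inhibition above the primary screen's cutoff, the mean inhibition of all screened compounds plus 3 SD, cut at about 13% in these data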
CNG parental = nonspecific cAMP agonists in parental HEK-CNG cells, counter-screen for GalR3 antagonist project, cell-based, fluorescence, high throughput; shares compounds with GalR3 antagonist; HEK293-CNG parental cells, cAMP membrane potential fluorescence; normalised: DMSO wells 0%, forskolin wells 100%; activation, % at 3 µM; hit rate 10% among 1,600; AID 652268, 2013; in the data active means activation above about 1.3%
Each line names hits and unclear results; the compound was inactive in the other large screens (follow-up assays come after a bar, where shown).

CC1CC(C)CC(C)C(O)C(C#N)=CC=CCC(C2CCCC2C(=O)O)OC(=O)CC(O)C(C)C1 (configuration not stated)	NR2E3 ag-1 102, Gli-Sufu antag 87 (no result: 697 NFkB inh, NR2E3 ag-2, Jurkat NFkB inh) | NR2E3 ag confirm 101 | GAL4-VP16 luc 100
CCc1ccc(CN2CCN(Cc3ccc(SC)cc3)CC2)cc1	GalR3 antagonist 50 | GalR3 conf 60 | CNG parental 1.4
CCCCCN1C(=O)c2cc(OC)ccc2[C@@]2(C(=O)OCC)Cc3cc(Cl)ccc3[C@@H]12	GalR3 antagonist 36 (no result: 697 NFkB inh, NR2E3 ag-2, Jurkat NFkB inh, Gli-Sufu antag) | GalR3 conf 52 | CNG parental 2.6
C=CCn1c(O)c(C(C)=Nc2cccc(C(=O)O)c2)c(=O)[nH]c1=O	none
CSc1ccc(CN2CCN(c3ccccc3C)CC2)cc1	none
CC1=CC(O)C(O)C2(C)C1CC1OC(=O)CC3C(C)C(O)C(=O)C2C13CO (configuration not stated)	none (no result: 697 NFkB inh, NR2E3 ag-2, GalR3 antagonist, Jurkat NFkB inh)
CSCCC(c1nnnn1-c1ccc2c(c1)OCCO2)N1CCC(n2c(=O)[nH]c3ccccc32)CC1 (configuration not stated)	none (no result: 697 NFkB inh, NR2E3 ag-2, Jurkat NFkB inh, Gli-Sufu antag) | NR2E3 ag confirm inactive | GAL4-VP16 luc inactive
O=C(O)C(Br)Br	none (no result: NR2E3 ag-1, 697 NFkB inh, NR2E3 ag-2, Jurkat NFkB inh, Gli-Sufu antag)
O=c1[nH]c2cc(Cl)ccc2n1C1CCN(Cc2ccc(-c3nc4ccccc4nc3-c3ccccc3)cc2)CC1	none (no result: NR2E3 ag-1, 697 NFkB inh, NR2E3 ag-2, Jurkat NFkB inh, Gli-Sufu antag)
CCn1c(C)c(C(=O)O)c2cc(OC)ccc21	GalR3 antagonist 13 | GalR3 conf inactive | CNG parental inactive
COC(=O)[C@@H]1[C@@H](C(=O)OC)C2(c3ccccc3-c3ccccc32)N(c2ccc(Cl)cc2)N1C#N	none
COc1ccc2c(C)c(CC(=O)N3C[C@H]4C[C@@H](C3)c3cccc(=O)n3C4)c(=O)oc2c1C	GalR3 antagonist 20 | GalR3 conf inactive | CNG parental inactive
CC(C)(C)c1cc(O)ccc1O	none (no result: NR2E3 ag-1, 697 NFkB inh, NR2E3 ag-2, Jurkat NFkB inh, Gli-Sufu antag)
C=CCOC(=O)N1Cc2ccccc2-n2nncc2C1	none (no result: 697 NFkB inh, NR2E3 ag-2, Jurkat NFkB inh, Gli-Sufu antag)
O=[N+]([O-])c1ccc(N2CCOCC2)c2c1no[n+]2[O-]	none (no result: 697 NFkB inh, NR2E3 ag-2, Jurkat NFkB inh, Gli-Sufu antag) | NR2E3 ag confirm inactive | GAL4-VP16 luc inactive
CCC(=O)[C@@H](C)[C@@H](O)[C@H](C)C[C@@H](C)C1OC(=O)C[C@@]2(O)CC=C(C)C(O2)C(C)=CCCC[C@H](O[C@H]2C[C@@H](OC(N)=O)[C@H](O)[C@@H](C)O2)C=C[C@H](C)C[C@H]1C (some centres not stated)	NR2E3 ag-1 93 (no result: 697 NFkB inh, NR2E3 ag-2, GalR3 antagonist, Jurkat NFkB inh, Gli-Sufu antag) | NR2E3 ag confirm 98 | GAL4-VP16 luc 84
CNCC(=O)c1ccccc1	none (no result: GalR3 antagonist)
O=C(/C=C/c1ccccc1)NC(=S)N1C[C@H]2C[C@H](C1)c1cccc(=O)n1C2	none
N#CC1c2ccccc2-n2nncc2CN1Cc1cc(Cl)cc(Cl)c1 (configuration not stated)	NR2E3 ag-1 88 (no result: 697 NFkB inh, NR2E3 ag-2, Jurkat NFkB inh) | NR2E3 ag confirm 79 | GAL4-VP16 luc 71
Nc1ccc2ccc3cccc[n+]3c2c1	none
COc1cccc(C(c2nnnn2-c2ccc3c(c2)OCCO3)N2CCC(n3c(=O)[nH]c4ccccc43)CC2)c1OC (configuration not stated)	none (no result: 697 NFkB inh, NR2E3 ag-2, Jurkat NFkB inh, Gli-Sufu antag) | NR2E3 ag confirm inactive | GAL4-VP16 luc inactive
O=[N+]([O-])c1ccc(N2CCOCC2)c2cccnc12	none
O=C(COc1ccc(S(=O)(=O)N2CCOCC2)cc1)N1CCN(Cc2ccc3c(c2)OCO3)CC1	none
Cc1c(NS(=O)(=O)c2ccccc2)ccc([N+](=O)[O-])c1Cl	NR2E3 ag-1 85 (no result: 697 NFkB inh, NR2E3 ag-2, Jurkat NFkB inh) | NR2E3 ag confirm 96 | GAL4-VP16 luc 84
CN(C)C(=S)SSC(=S)N(C)C	NR2E3 ag-1 95, Gli-Sufu antag 68 (no result: 697 NFkB inh, GalR3 antagonist, Jurkat NFkB inh) | NR2E3 ag confirm inactive | GAL4-VP16 luc inactive
COc1ccccc1N	none (no result: NR2E3 ag-1, 697 NFkB inh, NR2E3 ag-2, Jurkat NFkB inh, Gli-Sufu antag)
CC12CCC3C(CCC4(O)CC(O)CCC34C=O)C1(O)CCC2C1=CC(=O)OC1 (configuration not stated)	GalR3 antagonist 18 (no result: 697 NFkB inh, NR2E3 ag-2, Jurkat NFkB inh) | GalR3 conf 47 | CNG parental 4.2
O=c1[nH]c2ccccc2n1C1CCN(C(c2ccccc2OC(F)(F)F)c2nnnn2-c2ccc3c(c2)OCCO3)CC1 (configuration not stated)	none (no result: 697 NFkB inh, NR2E3 ag-2, Jurkat NFkB inh, Gli-Sufu antag) | NR2E3 ag confirm inactive | GAL4-VP16 luc inactive
Cc1cc(N2CCNC[C@H]2C)ccc1N1CC[C@@H](O)C1	none (no result: NR2E3 ag-1, 697 NFkB inh, NR2E3 ag-2, Jurkat NFkB inh, Gli-Sufu antag)
CCOC(=O)C(c1c(O)c2ccccc2oc1=O)c1c(O)c2ccccc2oc1=O	none (no result: 697 NFkB inh, NR2E3 ag-2, GalR3 antagonist, Jurkat NFkB inh, Gli-Sufu antag)
CNC(C(=O)c1ccccc1)C(OC(C)=O)c1cccc([N+](=O)[O-])c1 (configuration not stated)	none
CCN(CCNc1ccc([N+](=O)[O-])c2cccnc12)S(=O)(=O)c1ccccc1	none
COc1ccc(CNCCc2c(C)[nH]c3ccc(OC(F)(F)F)cc23)c(OC)c1	GalR3 antagonist 24, Gli-Sufu antag 57 | GalR3 conf 90 | CNG parental inactive
CC1=CC(O)C(O)C2(C)C1CC1OC(=O)C(O)C3C(C)C(O)C4(O)OCC13C42 (configuration not stated)	none (no result: 697 NFkB inh, NR2E3 ag-2, GalR3 antagonist, Jurkat NFkB inh)
CN(Cc1cccc(-c2ccncc2)c1)C(=O)Oc1ccc([N+](=O)[O-])cc1	NR2E3 ag-1 90 (no result: 697 NFkB inh, NR2E3 ag-2, GalR3 antagonist, Jurkat NFkB inh, Gli-Sufu antag) | NR2E3 ag confirm 81 | GAL4-VP16 luc 74
C=CCn1c(O)c(C(CC)=Nc2cccc(C(=O)O)c2)c(=O)[nH]c1=O	GalR3 antagonist 15 | GalR3 conf inactive | CNG parental inactive

Screens deposited in PubChem BioAssay by several laboratories.
